Screening data (PubChem BioAssay)
This is a sample that favours compounds with a hit; in the whole collection about 2.3% have one here.
TRPC6 activator: activators of mouse TRPC6 channel; Q61143; HEK293-TRPC6 membrane potential dye fluorescence; hits give high values; B-score at 10 µM; actives 0.13% (n = 310,000); AID 2550;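 active means B-score of the integrated fluorescence ratio above library mean plus 3 SD, and starting fluorescence ratio within library mean plus 5 SD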;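 further: higher score means more depolarization so channel activation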
TRPC6 inh: blocks the mouse TRPC6 cation channel. Q61143. actives 1.1% (n = 310,000). B-score at 10 µM. HEK293-TRPC6, membrane potential dye, ACh-evoked depolarization; hits give low values;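 active means B-score under library mean minus 3 SD, initial fluorescence not abnormally high, positive integrated signal ratio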;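 further: B-score derived from integrated fluorescence ratio over the kinetic read; more negative B-score means stronger inhibition of depolarization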
TRPC4 PAM: allosterically enhances the mouse TRPC4 cation channel; Q9QUQ5; HEK293 TRPC4beta/mu-opioid, DAMGO EC20, Fluo-4 Ca2+ flux; hits give high values; B-score at 10 µM; actives 0.42% (n = 310,000); AID 2227;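 active means B-score of calcium response area above 5 SD of library B-scores, with initial fluorescence ratio within 5 SD of library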
Target sequence (Q9QUQ5 whole entry, looked up): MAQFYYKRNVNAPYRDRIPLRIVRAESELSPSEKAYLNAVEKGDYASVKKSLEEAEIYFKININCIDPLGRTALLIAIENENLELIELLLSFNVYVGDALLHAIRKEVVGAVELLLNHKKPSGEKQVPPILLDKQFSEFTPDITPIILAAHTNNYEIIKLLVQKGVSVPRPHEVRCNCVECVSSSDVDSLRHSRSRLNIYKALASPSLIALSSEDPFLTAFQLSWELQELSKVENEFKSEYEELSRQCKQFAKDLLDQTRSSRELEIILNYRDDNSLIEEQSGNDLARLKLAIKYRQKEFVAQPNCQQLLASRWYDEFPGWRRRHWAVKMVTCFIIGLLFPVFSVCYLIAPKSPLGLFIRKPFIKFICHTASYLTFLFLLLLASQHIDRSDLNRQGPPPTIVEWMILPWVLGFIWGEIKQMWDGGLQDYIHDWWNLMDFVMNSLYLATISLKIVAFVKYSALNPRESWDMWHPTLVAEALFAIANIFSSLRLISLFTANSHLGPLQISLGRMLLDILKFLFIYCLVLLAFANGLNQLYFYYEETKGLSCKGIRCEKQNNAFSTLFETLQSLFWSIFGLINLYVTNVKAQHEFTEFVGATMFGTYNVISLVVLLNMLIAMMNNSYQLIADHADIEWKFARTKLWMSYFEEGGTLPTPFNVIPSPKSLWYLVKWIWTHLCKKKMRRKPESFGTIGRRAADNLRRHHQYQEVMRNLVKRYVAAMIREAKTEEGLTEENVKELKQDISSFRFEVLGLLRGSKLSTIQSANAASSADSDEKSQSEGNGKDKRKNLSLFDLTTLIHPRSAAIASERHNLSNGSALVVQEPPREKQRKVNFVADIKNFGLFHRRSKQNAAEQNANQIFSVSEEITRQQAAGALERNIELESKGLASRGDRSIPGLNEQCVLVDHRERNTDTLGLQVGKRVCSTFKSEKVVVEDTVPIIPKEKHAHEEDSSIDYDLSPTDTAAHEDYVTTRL
TRPC4 inh: inhibitors of mouse TRPC4 channel; Q9QUQ5; HEK293 TRPC4beta/mu-opioid, DAMGO-evoked Fluo4 calcium flux; hits give low values; B-score at 10 µM; actives 0.39% (n = 300,000);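 active means B-score over 3 SD under the library average, no early fluorescence shift, positive overall ratio signal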
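Material: HEK293 cells with stable TRPC4beta plus mu-opioid receptor expression; probe or stimulus: DAMGO in two steps, submaximal then maximal; technique: Fluo4 calcium fluorescence by kinetic imaging, 5 s 1 Hz baseline; measure: integrated fluorescence ratio relative to baseline, converted to per-well B score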
TRPC4 agonist: TRPC4 (mouse) channel activation | Q9QUQ5 | HEK293 TRPC4beta/mu-opioid, Fluo4 calcium fluorescence; hits give high values | B-score at 10 µM | actives 0.49% (n = 310,000);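 active means B-score above 5 SD of library B-scores, and initial fluorescence ratio not above library mean plus 5 SD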;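 further: positive B-score marks a calcium rise read as TRPC4 activation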
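System: HEK293 cells stably co-expressing mouse TRPC4beta and mu-opioid receptor; Schedule: Fluo4 dye loading 45 min at room temperature, 110 s recording; Detection: Fluo4 fluorescence, kinetic; Evaluation: B-scored integrated calcium fluorescence ratio; Controls: buffer (low) and maximal DAMGO (high).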
Large screens that a line does not name were inactive.

Cc1csc2ncnc(N3CCN(C(=S)Nc4ccc(C(F)(F)F)cc4)CC3)c12	none
CCCn1nc(C(=O)NC2CCCc3ccccc32)c2ccccc2c1=O (centres undefined)	TRPC4 PAM 23
CNC[C@H](O)c1ccc(O)c(O)c1	none
O=C(COc1ccccc1Cl)Nc1ccccc1C(=O)N1CCCCC1	none
CN1CCN(S(=O)(=O)c2ccc(Cl)cc2)CC1	TRPC4 agonist 48
CC(=O)N1CCN(c2nc(CC(C)C)c3c(c2C#N)CCC3)CC1	none
C/C(=N\NC(=O)COc1ccc(C)cc1C(C)C)c1ccc(-n2ccnc2)cc1	TRPC4 PAM 28
O=C(CC1C(=O)NCCN1CC1CCCCC1)NCc1ccc(F)cc1 (centres undefined)	none
CCCn1c(=O)c2sccc2n2c(CCCC(=O)NC3CCN(Cc4ccccc4)CC3)nnc12	TRPC4 PAM 16
N#Cc1c(Oc2ccc3ccccc3c2)sc(C(=O)c2ccccc2)c1N	TRPC4 PAM 12
Cc1csc2c(N3CCN(C(=O)c4ccc(C(C)(C)C)cc4)CC3)ncnc12	TRPC4 agonist 67
OCC1(CCc2ccccc2)CCN(C/C=C/c2ccccc2)CC1	none
Cc1cc(C)cc(NC(=S)N2CCN(c3ncc(C(F)(F)F)cc3Cl)CC2)c1	TRPC4 agonist 141
NCCNc1ccc([N+](=O)[O-])cc1	TRPC4 agonist 62
Cc1cccc(NC(=O)CNC(=O)CN2C(=O)NC3(CCCCC3C)C2=O)c1C (centres undefined)	TRPC4 PAM 17
OC(CNC1CCCc2ccccc21)COc1c(Cl)cccc1Cl (centres undefined)	TRPC4 inh -5, TRPC4 agonist 44
CCCCn1c(SCC(=O)N2c3ccccc3Sc3ccccc32)nc2c1c(=O)n(C)c(=O)n2C	TRPC4 PAM 117
Cc1[nH]n2c(=O)cc(-c3ccc([N+](=O)[O-])cc3)nc2c1-c1ccccc1	TRPC4 inh -5
COc1ccc(COC(=O)Nc2cn(C)nc2C(F)(F)F)cc1	none
COc1cccc(Cn2c(Oc3ccccc3)nc3c2c(=O)n(C)c(=O)n3C)c1	TRPC4 inh -6
CCCn1c(=N)c(C(=O)NCc2ccc3c(c2)OCO3)cc2c(=O)n3cccc(C)c3nc21	none
CCOC(=O)C1(CCOc2ccccc2)CCN(Cc2cccc(-n3cccn3)c2)CC1	TRPC4 agonist 98
COC(=O)[C@@]12CCCCN1[C@H](c1ccc(-c3cccc(Cl)c3)cc1)[C@H]1C(=O)N(C)C(=O)[C@H]12	none
CCSc1nc(-c2ccccc2)c(C#N)c(=O)[nH]1	none
CC(C)c1c(C(=O)N/N=C/c2cccc(OCc3ccccc3)c2)nnn1-c1nonc1N	none
N=c1c(C(=O)NC2CCCCC2)cc2c(=O)n3ccccc3nc2n1Cc1ccco1	none
CSCC(C)N1CCC(CO)(CCc2ccccc2)CC1 (centres undefined)	none
CC(C)(C)C(=O)Nc1sc2c(c1C#N)CCN(Cc1ccccc1)C2	TRPC6 activator 13
CCN1CCN(c2ccc(NC(=O)c3ccc(Cl)c(N4CCCC4=O)c3)cc2)CC1	none
Cc1ccc(S(=O)(=O)NC(=O)N2CCN(Cc3c(F)cccc3Cl)CC2)cc1	TRPC4 PAM 21
Cc1[nH]c2ccccc2c1C(=O)CSc1nc2ccccc2c(=O)n1CCCN1CCOCC1	none
CCOC(=O)C1(Cc2ccccc2)CCN(Cc2cccn2-c2nccs2)CC1	TRPC4 agonist 46
COc1ccc(S(=O)(=O)N2CCN=C2SCc2cccc(F)c2)cc1	none
O=[N+]([O-])c1cc(Cl)ccc1N1CCCCC1	none
CCCCN(C(=O)C1CC(=O)N(Cc2ccc(C)cc2)C1)c1c(N)n(CC(C)C)c(=O)[nH]c1=O (centres undefined)	none
CCOC(=O)c1c(NC(=O)COC(=O)Cn2cnc3c2c(=O)n(C)c(=O)n3C)sc(C)c1CC	TRPC4 inh -7
COCCCN(Cc1ccco1)C(=O)Cn1ncc2c([nH]c3ccccc32)c1=O	none
O=C(Nc1ccccc1)Nc1ccc(O)c2ccccc12	none
Cc1nn(-c2nc3ccccc3n2Cc2ccccc2)c2c1C(=O)CC(C)(C)C2	TRPC4 inh -6
COc1cccc(NC(=S)N2CCCN(Cc3ccc(F)cc3)C2)c1	TRPC4 agonist 45
O=C1c2ccccc2C(=O)c2c1cccc2N1CCOCC1	none
CC(=O)Nc1cccc(NC(=O)c2ccc(C(=O)Nc3cccc(NC(C)=O)c3)nc2)c1	TRPC4 agonist 73
CCCCN1C(=O)C(=Nc2cccc3cnccc23)c2ccccc21	TRPC4 PAM 20
COc1ccc(C(CNc2ncnc3sccc23)N(C)C)cc1OC (centres undefined)	TRPC4 agonist 45
CC(Sc1ccccc1)C(=O)N/N=C/c1ccccc1 (centres undefined)	none
CCn1c(-c2ccc(N)cc2)nc2ccccc21	TRPC4 agonist 71
Cc1snc(SCc2ccc(Cl)cc2)c1C#N	none
Cc1ccc(CNC(=O)CSc2nc(=O)n3ccccc3n2)cc1	TRPC4 inh -6
Cc1ccc(C)c(S(=O)(=O)N2CCCOC2CNC(=O)C(=O)NC2CCCC2)c1 (centres undefined)	none
Nc1nc2ccccc2n1CCOc1ccc(F)cc1	TRPC4 inh -6
CCCCCc1n[nH]c2c1CCCC2	none
Cc1cccn2c(=O)c3cc(C(=O)N(C)C)n(C)c3nc12	TRPC4 PAM 25
O=C(CSc1nnc(NC(=O)c2ccccc2)s1)NCc1ccco1	none
Fc1ccc(CNCCC(Cc2ccccc2)c2ccco2)cc1 (centres undefined)	none
CCCCOc1ccc(CSCCN=C(N)N)cc1	TRPC4 inh -6
O=C(Cc1ccccc1F)NC1CCCc2ccccc21 (centres undefined)	none
COC1=CCC2([N+](=O)[O-])CN(CCO)CC1([N+](=O)[O-])C2 (centres undefined)	none
CC(=O)c1ccc(Cc2ccc(C(C)=O)cc2)cc1	none
CN(C)CCNC(=O)c1cc2sc3ccccc3c2s1	TRPC4 PAM 10
COc1ccccc1C(CCNCc1ccc(N(C)C)cc1)c1ccc(OC(C)C)cc1 (centres undefined)	TRPC4 agonist 47
CN(C)CCCN(C(=O)c1ccco1)c1nc2cc3c(cc2s1)OCO3	TRPC6 inh -7.8
CCOc1cccc2sc(N(CCN(CC)CC)C(=O)c3cccc(N4C(=O)CCC4=O)c3)nc12	none
CCN(CC)CCCn1c2c(c(SCC(=O)Nc3cccc4ccccc34)nc1=O)CCC2	none
COc1ccc(Br)cc1CN(C)CC(O)COc1ccc(Br)cc1 (centres undefined)	none
COc1c(Cl)cc(C(=O)NCc2ccco2)cc1Cl	none
